HSF1 activator = HSF-1 activators, primary screen, NIH3T3-HGL cells, MG132 stress, luminescence, single point; NIH3T3-HGL HSF-1 luciferase reporter, 8 h; 100% = twice DMSO control signal; activation, % at 9 µM; 300,000 compounds, 1.7% hits; AID 504408, 2011;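 active = mean replicate activation of at least 50% with a set share of replicates each reaching 50%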
HSF1 inh = HSF1 inhibitors in luciferase reporter cells, primary screen, cell-based, NIH3T3, luminescence | NIH3T3-HGL HSE-luciferase, MG132-induced, luminescence 8 h; active compounds read low | activity change, negative = inhibition, % at 7.5 µM (by protocol) | 300,000 compounds, 0.77% hits | AID 2098, 2009;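 active = more than half of replicate wells show activity change below -50%, luminescence cut by over half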;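 also: luciferase reports HSF-1 transcriptional activity via heat shock element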
PHOSPHO1 inh = PubChem AID 1565. Phosphoethanolamine/phosphocholine phosphatase (Homo sapiens), Q8TCT1. recombinant PHOSPHO1, absorbance phosphatase assay. inhibition, % at 13.3 µM. 290,000 compounds, 1.1% hits; in the data active = inhibition above about 60%
Lipid droplet = inhibitors of hepatocyte lipid droplet formation, primary screen, imaging, high-throughput imaging, BODIPY stain | AML12 mouse hepatocytes, oleate lipid droplets | inhibition, % at 6.5 µM | 240,000 compounds, 0.4% hits;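 active = lipid droplet intensity inhibited by at least 50%, with more than 500 cells counted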
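Technique: fluorescence imaging, 20x objective, two fields per well / Assay system: AML12 hepatocytes (mouse) / Measure: % inhibition of lipid droplet signal / Doses: 6.5 µM single-point dosing / Incubation: overnight exposure / Reagent: 100 µM oleic acid challenge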
CHT block = inhibitors of human choline transporter CHT. 310,000 compounds, 0.86% hits. High affinity choline transporter 1 (Homo sapiens), Q9GZV3. CHT-expressing cells, membrane potential dye, choline response; active compounds read low. B-score at 10 µM. AID 488975, 2010;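 active = B-score over 3 SD under the library average, and starting fluorescence ratio not unusually high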;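 also: choline stimulus applied at its EC90 after an EC20 pre-addition; B-score computed on integrated fluorescence ratio after choline addition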
Target sequence (Q9GZV3 whole entry, looked up): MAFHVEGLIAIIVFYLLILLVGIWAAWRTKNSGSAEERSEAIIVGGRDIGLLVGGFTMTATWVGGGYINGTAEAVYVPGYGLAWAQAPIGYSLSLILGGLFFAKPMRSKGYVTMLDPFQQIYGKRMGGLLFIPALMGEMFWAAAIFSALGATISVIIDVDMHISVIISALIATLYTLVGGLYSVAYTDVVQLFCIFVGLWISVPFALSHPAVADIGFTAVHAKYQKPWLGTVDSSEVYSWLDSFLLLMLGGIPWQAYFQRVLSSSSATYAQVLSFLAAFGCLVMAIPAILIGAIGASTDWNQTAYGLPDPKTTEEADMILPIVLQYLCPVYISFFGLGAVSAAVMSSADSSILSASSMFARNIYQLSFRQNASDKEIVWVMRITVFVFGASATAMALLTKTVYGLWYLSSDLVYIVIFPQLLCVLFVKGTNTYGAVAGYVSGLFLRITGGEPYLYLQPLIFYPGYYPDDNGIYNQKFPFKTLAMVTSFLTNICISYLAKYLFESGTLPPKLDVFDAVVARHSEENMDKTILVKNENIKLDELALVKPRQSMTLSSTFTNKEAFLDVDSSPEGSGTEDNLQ
CHT allo act = CHT positive allosteric modulators, primary screen, cell-based, membrane potential dye, choline EC20 | High affinity choline transporter 1 (Homo sapiens), Q9GZV3 | CHT-expressing cells; active compounds read high; LV-AA mutant CHT in HEK293 cells | B-score at 10 µM | 310,000 compounds, 0.49% hits | AID 488977, 2010;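 active = initial fluorescence not abnormally high and integrated response B-score, plate-corrected, over 3 SD above library mean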
CHT inh conf = CHT inhibitors, confirmation, cell-based, membrane potential dye, duplicate; shares compounds with CHT block; CHT-expressing cells, choline membrane potential dye; LV-to-AA substituted CHT, HEK293 cells; CHT activity remaining % of control (active compounds read low), % at 10 µM; 2,400 compounds, 70% hits; AID 493221, 2011;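 active = choline transporter activity left, mean of duplicates at 10 µM, below buffer-only control mean minus 3 SD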;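 also: depolarization triggered by choline at its EC90 following an EC20 pre-addition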
HEK293 MPD ctr = membrane potential effects in parental HEK293, counter-screen for CHT inhibitor project, cell-based, membrane potential dye; shares compounds with CHT block; choline response; active = decrease or increase beyond buffer ±3SD; membrane potential ratio readout (active if shifted either direction beyond buffer ±3SD; no single direction) at 10 µM; 2,400 compounds, 4% hits;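 also: parental cells lack the transporter so any hit is non-specific; ratio is peak minus trough fluorescence over baseline after EC90 choline challenge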
CHT act confirm = CHT activators, confirmation, cell-based, membrane potential dye, duplicate. activation, % at 10 µM. 2,500 compounds, 91% hits. shares compounds with CHT allo act. CHT-expressing cells, membrane potential dye fluorescence (FDSS); % of choline EC20–EC90 response window; HEK293 expressing CHT LV-AA mutant; choline added at its EC20;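 active = primary screen active, with duplicate mean activation above negative control mean plus 3 SD, cut at about 11% in these data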
HEK293 MP dye = membrane potential response in parental HEK293 cells, counter-screen for CHT activator project, cell-based, membrane potential dye | shares compounds with CHT allo act | membrane potential dye fluorescence (FDSS); measured after EC20 choline addition | ratio readout change at 10 µM, hits read low | 2,500 compounds, 62% hits | AID 623908, 2012;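 active = duplicate-averaged ratio beyond 3 SD from buffer wells, up or down, though filed actives are nearly all decreases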
Numbers stand for hits; n = inactive; x = not tested or not shown. Rows were chosen to be rich in hits. Some 4.9% of all compounds tested hit in one or more screens of this group.

SMILES	HSF1 activator	HSF1 inh	PHOSPHO1 inh	Lipid droplet	CHT block	CHT allo act	CHT act confirm	HEK293 MP dye	others
Oc1ccc(C[C@H]2NCCc3cc(O)c(O)cc32)cc1O	n	n	n	n	-6.47	n	x	x	CHT inh conf=27.7%;HEK293 MPD ctr=n
CN1CCN(c2c(F)cc([N+](=O)[O-])c(N)c2Br)CC1	n	n	n	n	n	6.65	45.9	-48.9
Cc1ccc(-c2cc(-c3ccccc3)cc(-c3ccccc3)[n+]2-c2ccc(C(=O)O)cc2)cc1	n	n	x	x	n	n	x	x
COc1ccc(-n2c(SCCN(C)C)nc3ccccc3c2=O)cc1	n	n	n	n	n	n	36.5	-42.3
CN1CCN(C(=O)COc2ccc(Oc3ccccc3)cc2)CC1	n	n	n	n	n	n	x	x
COc1cc2c(cc1OC)-c1c(OC)c(OC)cc3c1[C@H](C2)N(C)CC3	x	n	n	n	n	7.64	43.6	-72.8
Cc1ccc(N)c(C(=O)c2ccc(Br)cc2)c1	n	n	n	n	-5.11	n	x	x	CHT inh conf=n;HEK293 MPD ctr=n
Nc1ccccc1C(=O)OCc1ccc([N+](=O)[O-])cc1	n	n	n	n	n	n	x	x
CNC(C)(C)Cc1ccccc1	x	x	x	x	n	n	x	x
Cc1ccc2c(c1)C1CN(C)CCC1N2C(=O)c1cn(-c2ccccc2)nc1-c1ccccc1 (configuration not stated)	n	n	n	n	n	n	x	x
CN(C)c1cccc2c(C#N)ccc(N(C)C)c12	n	n	n	n	n	7.77	66.2	-69.5
CCCOC(=O)c1ccc(-[n+]2c(-c3ccccc3)cc(-c3ccccc3)cc2-c2ccccc2)cc1	n	n	x	x	n	9.3	17.7	n
COc1ccc(Cc2nccc3cc(OC)c(OC)cc23)cc1OC	n	n	n	n	n	8.64	58.5	-65.9
CN1C(=O)C(=Cc2ccc(OCCN(C)c3ccccn3)cc2)C(=O)N(C)C1=O	n	n	n	x	n	n	x	x
NC(=O)Cn1cc(C(=O)c2ccccc2)c2ccccc21	n	n	n	n	n	n	x	x
C[C@H]1C(=O)O[C@@H]2CCN3CC=C(COC(=O)[C@](C)(O)[C@]1(C)O)[C@H]23	x	x	x	x	n	n	x	x
Cc1ccccc1CCNCc1cc2cccc(C)c2[nH]c1=O	n	n	n	n	-8.67	n	x	x	CHT inh conf=17.6%;HEK293 MPD ctr=n
CCCCCn1c(NC(=O)c2ccco2)c(C(=O)OCC)c2nc3ccccc3nc21	n	n	n	x	-5.6	n	x	x	CHT inh conf=n;HEK293 MPD ctr=n
COc1ccc2c(c1OC)CN1CCc3cc4c(cc3C1C2)OCO4 (configuration not stated)	n	n	n	n	n	n	x	x
CCc1nc2ccccc2c(=O)n1-c1ccccc1[N+](=O)[O-]	n	n	n	n	n	n	x	x
COc1ccc(CCNCc2ccc(C)s2)cc1OC	n	n	n	n	n	n	x	x
Nc1c([N+](=O)[O-])cc(F)c(N2CCNCC2)c1Br	n	n	n	n	n	n	43.0	-55.3
Fc1ccccc1CCNCc1cccc2ccccc12	n	n	n	n	n	n	x	x
COc1ccc(C2(c3cccc(O)c3OC)CCN(C(C)=O)CC2)cc1O	n	n	x	x	n	n	x	x
Cc1cc(N2CCNCC2)nc2ccccc12	n	n	n	x	n	7.52	59.5	-65.3
SMILES	HSF1 activator	HSF1 inh	PHOSPHO1 inh	Lipid droplet	CHT block	CHT allo act	CHT act confirm	HEK293 MP dye	others
Cc1nonc1OCCNCCNc1ccc([N+](=O)[O-])c2cccnc12	n	n	n	n	n	n	30.0	-62.6
Clc1cccc(N2CCNCC2)n1	n	n	n	n	n	n	x	x
C1CC2NCCC3NCCC(N1)N32 (configuration not stated)	n	n	n	n	n	n	x	x
CC(=O)c1cn(Cc2ccc(F)cc2)c2ccccc12	n	n	n	x	n	n	x	x
CNC(=S)N(C)CCc1cc2c(c(OC)c1C=C1C(=O)NC(=O)NC1=O)OCO2	n	n	n	n	n	7.31	51.3	-55.8
COc1ccc2c(c1O)-c1c(OC)c(OC)cc3c1[C@H](C2)N(C)CC3	x	x	x	x	n	8.42	56.4	-66.1
CC1=[N+]([O-])C2(N)CCc3nonc3C2(O)C1 (configuration not stated)	n	n	n	x	n	n	x	x
CCNCCNc1ccc([N+](=O)[O-])c2cccnc12	n	n	n	n	n	6.31	26.9	-65.8
O=C(c1ccco1)c1cn(Cc2ccc(Cl)cc2)c2ccccc12	n	n	n	n	n	n	18.3	n
CC[n+]1c(SC)ccc2cc(OC)ccc21	n	n	n	n	n	n	63.6	-58.9
O=C(COc1ccc(Cl)cc1)N1CCN(Cc2ccc([N+](=O)[O-])cc2)CC1	n	n	n	n	-5.05	n	x	x	CHT inh conf=n;HEK293 MPD ctr=n
CN1CCN(C(=O)O[C@H]2c3nccnc3C(=O)N2c2ccc(Cl)cn2)CC1	n	n	n	n	n	6.87	83.8	-44.3
CNCC(O)c1cc(OCc2ccccc2)c(OCc2ccccc2)cc1F (configuration not stated)	n	n	x	x	n	n	x	x
CC(=O)N1CCC(N2CCCC(C(=O)c3cccc(Cl)c3)C2)CC1 (configuration not stated)	n	n	n	n	n	n	x	x
O=C1CC2OCC=C3CN4CCC56c7cc([N+](=O)[O-])ccc7N1C5C2C3CC46 (configuration not stated)	n	n	n	n	n	n	50.5	-50.2
COc1ccc(-n2c(/C=C/c3cccc(F)c3)nc3ccccc3c2=O)c(OC)c1	n	n	x	n	n	n	x	x
Clc1ccc(C(c2ccc(Cl)cc2)n2cc[n+](CC(OCc3ccc(Cl)cc3Cl)c3ccc(Cl)cc3Cl)c2)cc1 (configuration not stated)	x	x	x	x	n	n	x	x
